The values that follow come from ChEMBL document CHEMBL4049430, “Indazole-6-phenylcyclopropylcarboxylic Acids as Selective GPR120 Agonists with in Vivo Efficacy” (J Med Chem, 2017).

Data set [1] is described as follows: Clearance in mouse at 1 mg/kg, iv after 24 hrs. It counts as ADME, organism-based. The note with it: in vivo.
Data set [2] can be described thus: Ratio of unbound drug level in GPR120 knockout mouse brain to blood at 100 mg/kg administered through oral gavage 30 mins prior to glucose challenge measured after 90 mins. The note with it: in vivo, 1.5 h.
Data set [3] is described as follows: Ratio of unbound drug level in mouse brain to blood at 5 mg/kg administered through oral gavage after 2 hrs. Particulars: brain/blood.
Data set [4] addresses Free fatty acid receptor 1 (Mus musculus) (UniProt Q76JU9). As to the kind of experiment: Agonist activity at mouse GPR40 expressed in HEK293 cells assessed as increase in intracellular calcium level after 5 mins by FLUO-4-AM dye-based FLIPR assay relative to control. It counts as functional, cell-based. The method, boiled down: (§1)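 HEK293s cells stably expressing mouse GPR40 were seeded 24 h before assay and loaded for 1 h with calcium 3/Fluo-4 AM in HBSS, 20 mM HEPES, 0.01% BSA, 2.5 mM probenecid, pH 7.4. FLIPR Tetra took 10 baseline reads, then read for 5 min after addition. Runs were in duplicate, 9 points, 100 μM to 7 nM final, as % of maximal eladic acid control.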
(A change in cytosolic calcium serves as a functional read-out for many receptors and channels.)

For data set [5], the target named is T1, Free fatty acid receptor 4 (Mus musculus, UniProt Q7TMA4).
T1 sequence (Q7TMA4 whole entry): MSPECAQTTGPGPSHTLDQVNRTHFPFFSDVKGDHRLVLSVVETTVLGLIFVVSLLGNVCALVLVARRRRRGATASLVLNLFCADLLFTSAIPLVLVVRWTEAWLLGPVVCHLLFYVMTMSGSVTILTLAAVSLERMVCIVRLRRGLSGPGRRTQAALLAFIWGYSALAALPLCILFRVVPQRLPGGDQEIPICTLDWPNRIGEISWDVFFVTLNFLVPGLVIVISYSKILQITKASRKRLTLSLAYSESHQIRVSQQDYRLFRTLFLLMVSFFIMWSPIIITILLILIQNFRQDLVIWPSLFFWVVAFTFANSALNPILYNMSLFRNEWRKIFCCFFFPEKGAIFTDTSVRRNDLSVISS
As to the kind of experiment: Agonist activity at mouse GPR120 expressed in CHO-FlpIn cells after 15 mins by DMR assay. It is filed as cell-based. The method, boiled down:
(§2)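 Cryopreserved CHO FlpIn cells stably expressing human or mouse GPR120 were seeded 48 h before assay, serum-starved for 24 h, then held 2 h in HBSS/20 mM HEPES/0.01% BSA (pH 7.4) with 0.5% DMSO. DMR was read over a 10 min baseline and for 15 min after addition. Runs were in duplicate, 10 points, 16 μM to 0.8 nM final, as % of maximal control agonist.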

The nature of data set [6]: Octanol-buffer partition coefficient, log D of the compound at pH 7.4 after 30 mins by LC-UV based shake-flask method.
A short description of data set [7]: Cmax in mouse at 5 mg/kg administered through oral gavage after 24 hrs. It counts as ADME, organism-based. Particulars: in vivo. Further details: dose 5 mg/kg, route oral.
Data set [8] concerns the target Free fatty acid receptor 1 (Mus musculus, UniProt Q76JU9). As to the kind of experiment: Agonist activity at mouse GPR40 expressed in HEK293 cells assessed as increase in intracellular calcium level after 5 mins by FLUO-4-AM dye-based FLIPR assay. It is filed as functional, cell-based. An outline of the steps: as §1
In data set [9] the target is Adenosine receptor A2a (Homo sapiens, UniProt P29274). The data set can be described thus: Inhibition of Adenosine A2A receptor (unknown origin).
Data set [10] can be described thus: Ratio of drug level in mouse brain to blood at 5 mg/kg administered through oral gavage after 2 hrs. It counts as ADME, organism-based.
Data set [11] in a line: Protein binding in mouse plasma assessed as unbound fraction after 24 hrs by equilibrium dialysis. It counts as ADME, cell-free. For orientation: Equilibrium dialysis compares concentrations on both sides of a semipermeable membrane.
For data set [12], the target named is T2, Free fatty acid receptor 4 (Mus musculus) (UniProt Q7TMA4).
T2 sequence (whole entry): T1 sequence (Q7TMA4 whole entry)
The data set can be described thus: Agonist activity at mouse GPR120 expressed in CHO-FlpIn cells after 15 mins by DMR assay relative to control. It counts as cell-based. The method, boiled down:
as §2

The nature of data set [13]: Apparent permeability across apical to basolateral side in human Caco2 cells. Particulars: Caco-2. For orientation: Caco-2 cells form a polarised layer with tight junctions and transporters.
For data set [14], the target named is T3, Free fatty acid receptor 4 (Homo sapiens, UniProt Q5NUL3).
T3 sequence (Q5NUL3 whole entry): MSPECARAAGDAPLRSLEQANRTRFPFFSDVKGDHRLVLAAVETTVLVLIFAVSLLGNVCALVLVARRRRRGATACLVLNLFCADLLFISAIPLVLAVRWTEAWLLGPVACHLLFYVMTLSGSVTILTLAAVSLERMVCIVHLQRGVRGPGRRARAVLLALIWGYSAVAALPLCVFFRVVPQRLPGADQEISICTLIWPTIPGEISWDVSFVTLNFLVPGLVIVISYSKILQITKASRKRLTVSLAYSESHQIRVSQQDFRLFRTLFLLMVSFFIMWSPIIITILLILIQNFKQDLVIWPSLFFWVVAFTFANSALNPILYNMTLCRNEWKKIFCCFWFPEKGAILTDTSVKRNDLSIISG
As to the kind of experiment: Agonist activity at human GPR120 expressed in CHO-FlpIn cells after 15 mins by DMR assay. It is filed as cell-based. The method, boiled down: as §2

Data set [15] in a line: Volume of distribution at steady state in mouse at 1 mg/kg, iv after 24 hrs. Particulars: in vivo, read-out: Vdss. It counts as ADME, organism-based.
Data set [16] can be described thus: Oral bioavailability in mouse at 5 mg/kg after 24 hrs. It counts as ADME, organism-based. The note with it: in vivo.
Data set [17] deals with T4, Free fatty acid receptor 4 (Homo sapiens) (UniProt Q5NUL3).
T4 sequence (whole entry): T3 sequence (Q5NUL3 whole entry)
As to the kind of experiment: Agonist activity at human GPR120 expressed in CHO-FlpIn cells after 15 mins by DMR assay relative to control. It is filed as cell-based. An outline of the steps:
as §2

The test system of data set [18] is Mus musculus. The data set can be described thus: Antidiabetic activity in wild-type mouse assessed as reduction in glucose excursion at 100 mg/kg administered through oral gavage 30 mins prior to glucose challenge measured after 90 mins by OGTT relative to control. It is filed as functional. Further details: scale not given: the % may be the effect or the level left. An outline of the steps:
(§3)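 OGTT used in-house C57BL/6J mice aged 10–11 weeks. GPR120 knockout and wild-type controls were bred in house, back-crossed onto C57BL/6J, and used at 9–10 weeks. Compound was given as a suspension: a concentrated stock was made at rt the day before and diluted on study day to the dosing concentrations.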

The test system of data set [19] is Mus musculus. The data set can be described thus: Antidiabetic activity in GPR120 knockout mouse assessed as reduction in glucose excursion at 100 mg/kg administered through oral gavage 30 mins prior to glucose challenge measured after 90 mins by OGTT. It counts as functional, organism-based. The method, boiled down: as §3
Data set [20] can be described thus: Ratio of unbound drug level in wild-type mouse brain to blood at 100 mg/kg administered through oral gavage 30 mins prior to glucose challenge measured after 90 mins. The note with it: brain/blood.
The test system of data set [21] is Mus musculus. As to the kind of experiment: Antidiabetic activity in C57BL/6J mouse assessed as reduction in glucose excursion at 100 mg/kg administered through oral gavage 30 mins prior to glucose challenge measured after 90 mins by OGTT relative to control. It is filed as functional. Also on record: scale not given: the % may be the effect or the level left. An outline of the steps:
as §3

In data set [22] the test system is MDR1. The data set can be described thus: Efflux ratio of permeability in MDCK2-MDR1 cells at 10 uM. Particulars: dog, MDCK-MDR1.

Active and inactive are the calls of the source. No cut-off for these calls is given here. Bounds are passed on as bounds.

Sequence of Free fatty acid receptor 1 (Q76JU9 whole entry): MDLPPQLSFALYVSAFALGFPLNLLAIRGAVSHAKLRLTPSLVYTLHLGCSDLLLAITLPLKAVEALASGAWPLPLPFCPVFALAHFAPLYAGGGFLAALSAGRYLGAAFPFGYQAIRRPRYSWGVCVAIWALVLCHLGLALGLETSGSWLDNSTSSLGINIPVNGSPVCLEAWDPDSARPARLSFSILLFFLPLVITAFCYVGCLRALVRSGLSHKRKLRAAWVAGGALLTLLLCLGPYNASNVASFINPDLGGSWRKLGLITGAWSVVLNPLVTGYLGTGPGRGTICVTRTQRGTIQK
Sequence of Free fatty acid receptor 1 (Mus musculus) (Q76JU9 whole entry): as above
Sequence of Adenosine receptor A2a (P29274 whole entry): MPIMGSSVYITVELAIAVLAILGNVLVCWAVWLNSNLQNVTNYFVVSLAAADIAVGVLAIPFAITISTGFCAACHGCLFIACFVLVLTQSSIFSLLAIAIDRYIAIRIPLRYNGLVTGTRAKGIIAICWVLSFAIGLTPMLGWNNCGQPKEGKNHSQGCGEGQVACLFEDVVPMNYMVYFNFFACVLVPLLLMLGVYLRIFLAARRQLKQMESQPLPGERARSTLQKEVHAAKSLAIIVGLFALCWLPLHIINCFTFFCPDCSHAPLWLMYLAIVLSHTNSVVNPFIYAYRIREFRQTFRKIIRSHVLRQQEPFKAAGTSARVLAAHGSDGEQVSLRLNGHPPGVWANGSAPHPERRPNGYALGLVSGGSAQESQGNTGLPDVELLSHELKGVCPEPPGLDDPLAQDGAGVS

Broadly, the clearance is the rate of elimination divided by the concentration. Usually EC50 stands for the concentration needed to bring the measured effect to its halfway point. In general, logD refers to the decadic logarithm of the distribution of all forms, ionised or not, between an organic phase and buffer at a given pH. As a reminder, the Cmax is the highest concentration seen after dosing. For orientation: Ki means the dissociation constant of the complex between target and ligand, obtained from inhibition or displacement. By Kp is commonly meant tissue or fluid exposure divided by exposure in the circulation. For orientation: fraction unbound means free concentration divided by total concentration. By Papp A→B is commonly meant the apparent permeability from the apical to the basolateral side of a cell layer. In general, efflux ratio refers to the permeability from basolateral to apical divided by that in the opposite direction, in the common usage. `Cc1ccc(-n2nc(C)c3cnc(-c4ccc([C@H]5C[C@@H]5C(=O)O)cc4F)cc32)nc1` displayed a clearance in [1] of 13 mL/min/kg. Besides, in [2], the Ratio was found to be 0.12. In addition, the Kp uu at 2 h in data set [3] worked out at 0.14. Besides, the Efficacy in [4] amounted to 2%; in [12], 79%; in data set [17] it was 66%. Also, the values for the concentration giving a half-maximal response (EC50) in [5], in [8] and in data set [14] were 1 µM, more than 100 µM and 0.74 µM, respectively. Moreover, in data set [6], the logD at 0.5 h came out at 2.6. In [7], the Cmax was 3.3 µM. In addition, the affinity in [9], expressed as Ki, was 1.7 µM. Further, the Kp at 2 h in [10] turned out to be 0.37. The fraction unbound at 24 h in [11] turned out to be 0.021. For the same compound, in [13], the Papp A→B worked out at 76 ×10⁻⁶ cm/s. Also, in data set [15], the Vd is 2.4 L/kg. Besides, the bioavailability in [16] was determined as 131%. Further, the Activity in [18] came to 47%; in [21] it was 45%. Also, the outcome in [19] was inactive. For the same compound, the Kp uu at 1.5 h in data set [20] turned out to be 0.12. In data set [22], the efflux ratio at 10 µM is 2.8.
